Source: ChEMBL document CHEMBL4028845, “Design, Synthesis, and Properties of a Potent Inhibitor of Pseudomonas aeruginosa Deacetylase LpxC” (J Med Chem, 2017)
≈ marks a conversion by molar mass, not a printed value.

How the values were obtained:
Pseudomonas aeruginosa [1] = test: Antibacterial activity against Pseudomonas aeruginosa clinical isolate after 18 to 24 hrs; type: functional
[2] = target: T1, UDP-3-O-acyl-N-acetylglucosamine deacetylase (Pseudomonas aeruginosa (strain ATCC 15692 / PAO1 / 1C / PRS 101 / LMG12228), UniProt P47205); test: Inhibition of Pseudomonas aeruginosa LpxC using UDP-3-O-(R-hydroxydecanoyl)-N-acetylglucosamine as substrate preincubated for 30 mins followed by substrate addition measured after 20 mins by LC-MS/MS analysis
T1 sequence (P47205 whole entry): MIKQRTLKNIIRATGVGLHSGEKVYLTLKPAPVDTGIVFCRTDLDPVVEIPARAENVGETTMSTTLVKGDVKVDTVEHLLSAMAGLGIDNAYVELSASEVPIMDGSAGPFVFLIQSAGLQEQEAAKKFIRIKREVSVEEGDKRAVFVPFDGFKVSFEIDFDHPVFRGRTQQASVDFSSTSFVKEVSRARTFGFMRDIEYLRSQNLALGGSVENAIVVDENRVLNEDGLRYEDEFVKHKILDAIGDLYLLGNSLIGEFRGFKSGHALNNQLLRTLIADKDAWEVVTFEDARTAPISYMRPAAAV

[3] = Cytotoxicity against human HepG2 cells assessed as reduction in cell viability after 72 hrs by WST1 assay; type: cell-based
Procedure, shortened: (§1)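 Cells were grown and assayed in medium with 10% heat-inactivated FBS and exposed to compound for 72 h. Metabolic activity was read as WST-1 cleavage to formazan at A450, with puromycin as positive control. CC50 (50% reduction in viability) was calculated from dose-response curves.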

[4] = Cytotoxicity against human K562 cells assessed as reduction in cell viability after 72 hrs by WST1 assay; type: cell-based; procedure, shortened: as §1
Pseudomonas aeruginosa [5] = test: Antibacterial activity against mexAB-oprM deficient Pseudomonas aeruginosa K1119 after 18 to 24 hrs; type: functional
Procedure, shortened: (§2)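 Broth MIC per CLSI guidelines in cation-adjusted Mueller Hinton broth. Compounds were dissolved and serially diluted in DMSO (carbapenems in water) before addition to plates. Incubation was at 37 °C for 18−24 h. MIC is the lowest concentration preventing visible growth. MIC50/MIC90 are the concentrations inhibiting 50% or 90% of isolates tested.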

[6] = Solubility of the compound at pH 6.8 by high throughput screening assay; type: physicochemical; details: buffer
Pseudomonas aeruginosa [7] = test: Antibacterial activity against hypersusceptible Pseudomonas aeruginosa Z61 after 18 to 24 hrs; type: functional; procedure, shortened: as §2
Pseudomonas aeruginosa [8] = test: Antibacterial activity against Pseudomonas aeruginosa PAO1 K767 after 18 to 24 hrs; type: functional; procedure, shortened: as §2
Burkholderia cepacia = test: Antibacterial activity against Burkholderia cepacia NB49016 after 18 to 24 hrs; type: functional; procedure, shortened: as §2
[9] = system: Stenotrophomonas maltophilia; test: Antibacterial activity against Stenotrophomonas maltophilia NB55011 after 18 to 24 hrs; type: functional; procedure, shortened: as §2
Klebsiella aerogenes = test: Antibacterial activity against Enterobacter aerogenes NB24004 after 18 to 24 hrs; type: functional; procedure, shortened: as §2
Klebsiella oxytoca = test: Antibacterial activity against Klebsiella oxytoca NB30007 after 18 to 24 hrs; type: functional; procedure, shortened: as §2
Acinetobacter baumannii = test: Antibacterial activity against Acinetobacter baumannii NB48015 after 18 to 24 hrs; type: functional; procedure, shortened: as §2
Proteus mirabilis = test: Antibacterial activity against Proteus mirabilis NB32022 after 18 to 24 hrs; type: functional; procedure, shortened: as §2
Alcaligenes = test: Antibacterial activity against Alcaligenes xylosus NB56002 after 18 to 24 hrs; type: functional; procedure, shortened: as §2

IC50 [2]	MIC (Pseudomonas aeruginosa [5])	MIC (Pseudomonas aeruginosa [7])	MIC (Pseudomonas aeruginosa [8])	Structure (SMILES)	MIC50 (Pseudomonas aeruginosa [1])	MIC90 (Pseudomonas aeruginosa [1])	other results
				C[C@@H](O)[C@H]1C(=O)N2C(C(=O)O)=C(S[C@@H]3CN[C@H](CNS(N)(=O)=O)C3)[C@H](C)[C@H]12 [DORIPENEM]	1 µg/mL (≈ 2.38 µM)	32 µg/mL (≈ 76.1 µM)	
1.46 nM	0.06 µg/mL (≈ 0.176 µM)	0.25 µg/mL (≈ 0.732 µM)	2 µg/mL (≈ 5.86 µM)	CCc1ccc(-c2ccc(C(=O)N[C@H](C(=O)NO)[C@@H](C)N)cc2)cc1			CC50 at 72 h [3]: 12800 nM; CC50 at 72 h [4]: 7370 nM; solubility ([6]; read-out: solubility): 4 µg/mL
	2 µg/mL (≈ 6.26 µM)	4 µg/mL (≈ 12.5 µM)	16 µg/mL (≈ 50.1 µM)	CC#CCOc1ccc(C(=O)N[C@@H](C(=O)NO)C(C)(C)N)cc1			
4.19 nM	0.5 µg/mL (≈ 1.05 µM)	4 µg/mL (≈ 8.38 µM)	32 µg/mL (≈ 67 µM)	C[C@@H](NCC(=O)N1CCNC(=O)C1)[C@H](NC(=O)c1ccc(C#Cc2ccccc2)cc1)C(=O)NO			CC50 at 72 h [4]: > 100000 nM; solubility [6]: 0.392 µM
16.4 nM	0.5 µg/mL (≈ 1.64 µM)	1 µg/mL (≈ 3.28 µM)	1 µg/mL (≈ 3.28 µM)	CC#CCOc1ccc(C(=O)N[C@H](C(=O)NO)[C@H](C)N)cc1			
				C[C@@H](O)[C@H]1C(=O)N2C(C(=O)O)=C(S[C@@H]3CN[C@H](C(=O)N(C)C)C3)[C@H](C)[C@H]12 [MEROPENEM]	2 µg/mL (≈ 5.22 µM)	32 µg/mL (≈ 83.4 µM)	
				NCC[C@H](O)C(=O)N[C@@H]1C[C@H](N)[C@@H](O[C@H]2O[C@H](CN)[C@@H](O)[C@H](O)[C@H]2O)[C@H](O)[C@H]1O[C@H]1O[C@H](CO)[C@@H](O)[C@H](N)[C@H]1O [AMIKACIN]	16 µg/mL (≈ 27.3 µM)	> 128 µg/mL	
117 nM	16 µg/mL (≈ 53.4 µM)	32 µg/mL (≈ 107 µM)	128 µg/mL (≈ 428 µM)	C[C@@H](N)[C@H](NC(=O)[C@H]1CC[C@H](C(C)(C)C)CC1)C(=O)NO			
				O=C(O)c1cn(C2CC2)c2cc(N3CCNCC3)c(F)cc2c1=O [CIPROFLOXACIN]			MIC (Burkholderia cepacia): 0.5 µg/mL (≈ 1.51 µM); MIC [9]: 0.5 µg/mL (≈ 1.51 µM); MIC (Klebsiella aerogenes): > 16 µg/mL; MIC (Klebsiella oxytoca): ≤ 0.03 µg/mL; MIC (Acinetobacter baumannii): 0.5 µg/mL (≈ 1.51 µM); MIC (Proteus mirabilis): ≤ 0.03 µg/mL; MIC (Alcaligenes): 2 µg/mL (≈ 6.04 µM)
				NC[C@H]1O[C@H](O[C@H]2[C@H](O)[C@@H](O[C@H]3O[C@H](CO)[C@@H](O)[C@H](N)[C@H]3O)[C@H](N)C[C@@H]2N)[C@H](N)C[C@@H]1O [TOBRAMYCIN]	2 µg/mL (≈ 4.28 µM)	> 128 µg/mL	
				CCN1CCN(C(=O)N[C@@H](C(=O)N[C@@H]2C(=O)N3[C@@H]2SC(C)(C)[C@@H]3C(=O)O)c2ccccc2)C(=O)C1=O [PIPERACILLIN]	32 µg/mL (≈ 61.8 µM)	> 128 µg/mL	
268 nM	1 µg/mL (≈ 3.23 µM)	4 µg/mL (≈ 12.9 µM)	32 µg/mL (≈ 103 µM)	C[C@@H](N)[C@H](NC(=O)c1ccc(OC(C)(C)C)cc1)C(=O)NO			
	0.125 µg/mL (≈ 0.26 µM)	1 µg/mL (≈ 2.08 µM)	16 µg/mL (≈ 33.2 µM)	CCc1ccc(-c2ccc(C(=O)N[C@H](C(=O)NO)[C@@H](C)NCC(=O)N3CCNC(=O)C3)cc2)cc1			
900 nM	16 µg/mL (≈ 48 µM)	32 µg/mL (≈ 96 µM)	> 128 µg/mL	CC#CCOc1ccc(C(=O)N[C@H](C(=O)NO)[C@H](N)C(C)C)cc1			
				CC1(C)S[C@@H]2[C@H](NC(=O)[C@H](C(=O)O)c3ccsc3)C(=O)N2[C@H]1C(=O)O [TICARCILLIN]	128 µg/mL (≈ 333 µM)	> 128 µg/mL	
